Measurements reported in ChEMBL document CHEMBL1157100, “The alkyl-connected 2-amino-6-vinylpurine (AVP) crosslinking agent for improved selectivity to the cytosine base in RNA” (Bioorg Med Chem, 2010).
The source made the active and inactive calls. The rule behind the calls is not given here.

System: Nucleic Acid
Experiment: Binding affinity to FAM-tagged 27 mer RNA hairpin loop assessed as crosslinking at 10 uM by PAGE
Assay type: nucleic-acid assay
Procedure, shortened: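 Reactive ODN at 10 µM with 1 µM FAM-labeled target DNA or RNA in 100 mM NaCl, 50 mM MES pH 5 plus RNase OUT, mixed at 0 °C and then incubated at 37 °C. Reactions were stopped at set times with formamide/EDTA/bromophenol blue buffer. Products were resolved on 15% denaturing polyacrylamide gel with 7 M urea, and FAM band intensities were quantified to give crosslinking yield.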

Row | Activity | SMILES
1 | Active | CSCCc1nc(N)nc2c1ncn2CC[C@H]1C[C@H](OP(=O)(O)OC[C@H]2O[C@@H](n3cc(C)c(=O)[nH]c3=O)C[C@@H]2OP(=O)(O)OC[C@H]2O[C@@H](n3cnc4c(N)ncnc43)[C@H](O)[C@@H]2OP(=O)(O)OC[C@H]2O[C@@H](n3cc(C)c(=O)[nH]c3=O)C[C@@H]2OP(CCC#N)N(C(C)C)C(C)C)[C@@H](COP(=O)(O)O[C@H]2C[C@H](n3cc(C)c(=O)[nH]c3=O)O[C@@H]2COP(=O)(O)O[C@H]2C[C@H](n3cc(C)c(=O)[nH]c3=O)O[C@@H]2COP(=O)(O)O[C@H]2[C@@H](O)[C@H](n3cnc4c(N)ncnc43)O[C@@H]2COP(=O)(O)O[C@H]2[C@@H](O)[C@H](n3cnc4c(N)ncnc43)O[C@@H]2COP(=O)(O)O[C@H]2[C@@H](O)[C@H](n3cnc4c(N)ncnc43)O[C@@H]2COP(=O)(O)O[C@H]2[C@@H](O)[C@H](n3ccc(N)nc3=O)O[C@@H]2COP(=O)(O)O[C@H]2C[C@H](n3cc(C)c(=O)[nH]c3=O)O[C@@H]2COP(=O)(O)O[C@H]2[C@@H](O)[C@H](n3cnc4c(N)ncnc43)O[C@@H]2COP(=O)(O)O[C@H]2[C@@H](O)[C@H](n3cnc4c(=O)[nH]c(N)nc43)O[C@@H]2COP(=O)(O)O[C@H]2C[C@H](n3cc(C)c(=O)[nH]c3=O)O[C@@H]2COP(=O)(O)O[C@H]2[C@@H](O)[C@H](n3ccc(N)nc3=O)O[C@@H]2COP(=O)(O)O[C@H]2[C@@H](O)[C@H](n3cnc4c(N)ncnc43)O[C@@H]2COP(=O)(O)O[C@H]2C[C@H](n3cc(C)c(=O)[nH]c3=O)O[C@@H]2COP(=O)(O)O[C@H]2[C@@H](O)[C@H](n3cnc4c(N)ncnc43)O[C@@H]2COP(=O)(O)O[C@H]2C[C@H](n3cc(C)c(=O)[nH]c3=O)O[C@@H]2CO)O1 (some centres not stated)
2 | inactive | CSCCc1nc(N)nc2c1ncn2[C@H]1C[C@H](OP(=O)(O)OC[C@H]2O[C@@H](n3cc(C)c(=O)[nH]c3=O)C[C@@H]2OP(=O)(O)OC[C@H]2O[C@@H](n3cnc4c(N)ncnc43)[C@H](O)[C@@H]2OP(=O)(O)OC[C@H]2O[C@@H](n3cc(C)c(=O)[nH]c3=O)C[C@@H]2OP(CCC#N)N(C(C)C)C(C)C)[C@@H](COP(=O)(O)O[C@H]2C[C@H](n3cc(C)c(=O)[nH]c3=O)O[C@@H]2COP(=O)(O)O[C@H]2C[C@H](n3cc(C)c(=O)[nH]c3=O)O[C@@H]2COP(=O)(O)O[C@H]2[C@@H](O)[C@H](n3cnc4c(N)ncnc43)O[C@@H]2COP(=O)(O)O[C@H]2[C@@H](O)[C@H](n3cnc4c(N)ncnc43)O[C@@H]2COP(=O)(O)O[C@H]2[C@@H](O)[C@H](n3cnc4c(N)ncnc43)O[C@@H]2COP(=O)(O)O[C@H]2[C@@H](O)[C@H](n3ccc(N)nc3=O)O[C@@H]2COP(=O)(O)O[C@H]2C[C@H](n3cc(C)c(=O)[nH]c3=O)O[C@@H]2COP(=O)(O)O[C@H]2[C@@H](O)[C@H](n3cnc4c(N)ncnc43)O[C@@H]2COP(=O)(O)O[C@H]2[C@@H](O)[C@H](n3cnc4c(=O)[nH]c(N)nc43)O[C@@H]2COP(=O)(O)O[C@H]2C[C@H](n3cc(C)c(=O)[nH]c3=O)O[C@@H]2COP(=O)(O)O[C@H]2[C@@H](O)[C@H](n3ccc(N)nc3=O)O[C@@H]2COP(=O)(O)O[C@H]2[C@@H](O)[C@H](n3cnc4c(N)ncnc43)O[C@@H]2COP(=O)(O)O[C@H]2C[C@H](n3cc(C)c(=O)[nH]c3=O)O[C@@H]2COP(=O)(O)O[C@H]2[C@@H](O)[C@H](n3cnc4c(N)ncnc43)O[C@@H]2COP(=O)(O)O[C@H]2C[C@H](n3cc(C)c(=O)[nH]c3=O)O[C@@H]2CO)O1 (some centres not stated)
